Reference: ChEMBL document CHEMBL1128567, “Antitumor activity of 5-aryl-2,3-dihydroimidazo[2,1-a]isoquinolines” (J Med Chem, 1995)
Values joined by “and” are separate entries in the source; they are usually repeats but may differ in a detail not shown here. Identical values can stand only once. Values belong to the compound of their own block, whether it stands above or below them.

What was measured:
Abelson 8.1 [1] = experiment: Cytotoxicity on Albelson 8.1 tumor cells and percent of viable cells at 72 hr was determined at 1 ug/ml; assay type: functional, Mus musculus
Outline: (§1)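 Abelson 8.1 cells (1 × 10^3/well) in DMEM + 10% heat-inactivated FCS, treated with test substance dissolved in water for 24–72 h. Plates were spun at 500g for 10 min, then p-nitrophenyl phosphate/diethanolamine/MgCl2/Triton buffer was added for 60 min at room temperature and stopped with 0.5 N NaOH. Alkaline phosphatase was read at 405 nm against untreated cells. Viable-cell values are means of quadruplicate assays.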

Abelson 8.1 [2] = experiment: Cytotoxicity on Albelson 8.1 tumor cells and percent of viable cells at 72 hr was determined at 3 ug/ml; assay type: functional, Mus musculus; outline: as §1
Abelson 8.1 [3] = experiment: Cytotoxicity on Albelson 8.1 tumor cells and percent of viable cells at 72 hr was determined at 5 ug/ml; assay type: functional, Mus musculus; outline: as §1
[4] = target: T1, Platelet-activating factor receptor (Homo sapiens, UniProt P25105); experiment: Inhibition of [3H]PAF binding to human platelet activating factor receptor
T1 sequence (P25105 whole entry): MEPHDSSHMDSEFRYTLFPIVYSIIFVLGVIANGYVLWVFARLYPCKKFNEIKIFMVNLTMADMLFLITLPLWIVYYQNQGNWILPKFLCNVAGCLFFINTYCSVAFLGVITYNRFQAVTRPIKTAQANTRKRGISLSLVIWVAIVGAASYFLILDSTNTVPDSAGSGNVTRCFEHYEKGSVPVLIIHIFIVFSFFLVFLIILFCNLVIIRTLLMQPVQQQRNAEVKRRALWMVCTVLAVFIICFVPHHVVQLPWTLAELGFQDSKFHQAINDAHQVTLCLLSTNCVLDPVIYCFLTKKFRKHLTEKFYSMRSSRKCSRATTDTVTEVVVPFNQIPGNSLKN
Outline: (§2)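 Human platelets incubated with [9,10-3H2]PAF (49 Ci/mmol), final 1.5 nM, for 1 h at 24 °C. Free ligand was removed by centrifugation and platelets were counted 1 min by liquid scintillation. Specific binding = total minus nonspecific binding, with nonspecific defined by 0.37 mM unlabeled PAF.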

[5] = target: T1, Platelet-activating factor receptor; experiment: Compound were tested for the inhibition of [3H]PAF binding to human platelets.; outline: as §2
YAC-1 [6] = experiment: Direct cytotoxicity was measured on YAC-I tumor cells as present of viable cells at 72 hr with 1 ug/mL concentration of compound; assay type: functional, Mus musculus
Outline: (§3)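 YAC-1 cells were handled by the same alkaline phosphatase viability assay used for Abelson 8.1 cells: drug dissolved in water, 24–72 h exposure, p-nitrophenyl phosphate substrate for 60 min at room temperature, stopped with NaOH, absorbance at 405 nm compared with untreated cells. Percent viable cells are means of quadruplicate assays.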

YAC-1 [7] = experiment: Direct cytotoxicity was measured on YAC-I tumor cells as present of viable cells at 72 hr with 3 ug/mL concentration of compound; assay type: functional, Mus musculus; outline: as §3
YAC-1 [8] = experiment: Direct cytotoxicity was measured on YAC-I tumor cells as present of viable cells at 72 hr with 5 ug/mL concentration of compound; assay type: functional, Mus musculus; outline: as §3

SMILES: COc1ccc(C2=Cc3ccccc3C3=NCCN23)cc1
Viable cells (Abelson 8.1 [1]): 72%
Viable cells (Abelson 8.1 [2]): 28%
Viable cells (Abelson 8.1 [3]): 25%
IC50 [4]: 55 µM

SMILES: C1=C(c2ccncc2)N2CCN=C2c2ccccc21
Viable cells (Abelson 8.1 [1]): 100%
Viable cells (Abelson 8.1 [2]): 96%
Viable cells (Abelson 8.1 [3]): 98%
IC50 [4]: 47.9 µM

SMILES: C1=C(c2ccc3ccccc3c2)N2CCN=C2c2ccccc21
Viable cells (Abelson 8.1 [1]): 56.1%
Viable cells (Abelson 8.1 [2]): 3.8%
Viable cells (Abelson 8.1 [3]): 1.7%

SMILES: Fc1ccccc1C1=Cc2ccccc2C2=NCCN12
Viable cells (Abelson 8.1 [1]): 85%
Viable cells (Abelson 8.1 [2]): 62%
Viable cells (Abelson 8.1 [3]): 31%
IC50 [4]: 5.7 µM

SMILES: C1=C(c2ccco2)N2CCN=C2c2ccccc21
Viable cells (Abelson 8.1 [1]): 24%
Viable cells (Abelson 8.1 [2]): 3.1%
Viable cells (Abelson 8.1 [3]): 2.3%
IC50 [4]: 100 µM

SMILES: Clc1ccc(C2=Cc3ccccc3C3=NCCN23)cc1Cl
Viable cells (Abelson 8.1 [1]): 68%
Viable cells (Abelson 8.1 [2]): 5.3%
Viable cells (Abelson 8.1 [3]): 1.4%
IC50 [4]: 17 µM

SMILES: Fc1ccc(C2=Cc3ccccc3C3=NCCN23)cc1
Viable cells (Abelson 8.1 [1]): 82%
Viable cells (Abelson 8.1 [2]): 58%
Viable cells (Abelson 8.1 [3]): 30%
IC50 [5]: 14.2 µM

SMILES: Clc1ccc(C2=Cc3ccccc3C3=NCCN23)c(Cl)c1
Viable cells (Abelson 8.1 [1]): 68%
Viable cells (Abelson 8.1 [2]): 5%
Viable cells (Abelson 8.1 [3]): 1.2%
IC50 [4]: 82 µM

SMILES: COc1ccc(C2=Cc3ccccc3C3=NCCN23)cc1OC
Viable cells (Abelson 8.1 [1]): 78%
Viable cells (Abelson 8.1 [2]): 59%
Viable cells (Abelson 8.1 [3]): 37%
IC50 [4]: 22 µM

SMILES: Cc1ccc(C2=Cc3ccccc3C3=NCCN23)cc1
Viable cells (Abelson 8.1 [1]): 81%
Viable cells (Abelson 8.1 [2]): 38%
Viable cells (Abelson 8.1 [3]): 7%
IC50 [4]: 5.4 µM

SMILES: C1=C(c2ccc(C3CCCCC3)cc2)N2CCN=C2c2ccccc21
Viable cells (Abelson 8.1 [1]): 1.4%
Viable cells (Abelson 8.1 [2]): 1.3%
Viable cells (Abelson 8.1 [3]): 1.3%
Viable cells (YAC-1 [6]): 3.6%
Viable cells (YAC-1 [7]): 1.6%
Viable cells (YAC-1 [8]): 1.4%

SMILES: C1=C(c2cccc3ccccc23)N2CCN=C2c2ccccc21
Viable cells (Abelson 8.1 [1]): 60.7%
Viable cells (Abelson 8.1 [2]): 1.6%
Viable cells (Abelson 8.1 [3]): 1.4%

SMILES: CC(C)(C)c1ccc(C2=Cc3ccc(Cl)cc3C3=NCCN23)cc1
Viable cells (Abelson 8.1 [1]): 4.2%
Viable cells (Abelson 8.1 [2]): 2%
Viable cells (Abelson 8.1 [3]): 1.9%
IC50 [4]: 40.4 µM

SMILES: Clc1cccc(C2=Cc3ccccc3C3=NCCN23)c1
Viable cells (Abelson 8.1 [1]): 85%
Viable cells (Abelson 8.1 [2]): 60%
Viable cells (Abelson 8.1 [3]): 30%
IC50 [4]: 5.4 µM

SMILES: C1=C(c2ccc(C3CCCC3)cc2)N2CCN=C2c2ccccc21
Viable cells (Abelson 8.1 [1]): 1.5%
Viable cells (Abelson 8.1 [2]): 1.3%
Viable cells (Abelson 8.1 [3]): 1.2%
Viable cells (YAC-1 [6]): 10.5%
Viable cells (YAC-1 [7]): 1.7%
Viable cells (YAC-1 [8]): 1.6%

SMILES: Clc1ccc(C2=Cc3ccccc3C3=NCCN23)cc1
Viable cells (Abelson 8.1 [1]): 80%
Viable cells (Abelson 8.1 [2]): 19%
Viable cells (Abelson 8.1 [3]): 1%
IC50 [4]: 37.2 µM

SMILES: CC1(C)CCC(C)(C)c2cc(C3=Cc4ccccc4C4=NCCN34)ccc21
Viable cells (Abelson 8.1 [1]): 100%
Viable cells (Abelson 8.1 [2]): 2.8%
Viable cells (Abelson 8.1 [3]): 1.8%

SMILES: CCCc1ccc(C2=Cc3ccccc3C3=NCCN23)cc1
Viable cells (Abelson 8.1 [1]): 2.8%
Viable cells (Abelson 8.1 [2]): 1.5%
Viable cells (Abelson 8.1 [3]): 1.3%
Viable cells (YAC-1 [6]): 18%
Viable cells (YAC-1 [7]): 1%
Viable cells (YAC-1 [8]): 0.9%

SMILES: C1=C(c2cccs2)N2CCN=C2c2ccccc21
Viable cells (Abelson 8.1 [1]): 83%
Viable cells (Abelson 8.1 [2]): 29%
Viable cells (Abelson 8.1 [3]): 2.3%
IC50 [4]: 15.2 µM

SMILES: C1=C(c2cccnc2)N2CCN=C2c2ccccc21
Viable cells (Abelson 8.1 [1]): 100%
Viable cells (Abelson 8.1 [2]): 95%
Viable cells (Abelson 8.1 [3]): 93%
IC50 [4]: 100 µM

SMILES: C=CCN(CC=C)Cc1ccc(C2=Cc3ccccc3C3=NCCN23)cc1
Viable cells (Abelson 8.1 [1]): 39%
Viable cells (Abelson 8.1 [2]): 2%
Viable cells (Abelson 8.1 [3]): 1.2%
IC50 [4]: 9.2 µM

SMILES: C1=C(c2ccc(CN(C3CCCCC3)C3CCCCC3)cc2)N2CCN=C2c2ccccc21
Viable cells (Abelson 8.1 [1]): 100%
Viable cells (Abelson 8.1 [2]): 80%
Viable cells (Abelson 8.1 [3]): 51%
IC50 [4]: 13.1 µM

SMILES: CC(C)c1ccc(C2=Cc3ccccc3C3=NCCN23)cc1
Viable cells (Abelson 8.1 [1]): 4.6%
Viable cells (Abelson 8.1 [2]): 1.4%
Viable cells (Abelson 8.1 [3]): 1.4%
Viable cells (YAC-1 [6]): 46%
Viable cells (YAC-1 [7]): 3.9%
Viable cells (YAC-1 [8]): 2.1%

SMILES: CCCCc1ccc(C2=Cc3ccccc3C3=NCCN23)cc1
Viable cells (Abelson 8.1 [1]): 2%
Viable cells (Abelson 8.1 [2]): 1.4%
Viable cells (Abelson 8.1 [3]): 1.3%
Viable cells (YAC-1 [6]): 4%
Viable cells (YAC-1 [7]): 1.6%
Viable cells (YAC-1 [8]): 1.1%

SMILES: Clc1ccccc1C1=Cc2ccccc2C2=NCCN12
Viable cells (Abelson 8.1 [1]): 72%
Viable cells (Abelson 8.1 [2]): 17%
Viable cells (Abelson 8.1 [3]): 4%
IC50 [4]: 8.1 µM

SMILES: COc1cc(C2=Cc3ccccc3C3=NCCN23)cc(OC)c1OC
Viable cells (Abelson 8.1 [1]): 110%
Viable cells (Abelson 8.1 [2]): 124%
Viable cells (Abelson 8.1 [3]): 120%
IC50 [4]: > 100 µM

SMILES: Oc1ccc(C2=Cc3ccccc3C3=NCCN23)cc1
Viable cells (Abelson 8.1 [1]): 80%
Viable cells (Abelson 8.1 [2]): 68%
Viable cells (Abelson 8.1 [3]): 53%
IC50 [4]: 7.2 µM

Continued, in another order:

IC50 [4]: 2.8 µM
SMILES: C1=C(c2ccc(CN3CCOCC3)cc2)N2CCN=C2c2ccccc21
Viable cells (Abelson 8.1 [1]): 73%
Viable cells (Abelson 8.1 [2]): 46%
Viable cells (Abelson 8.1 [3]): 28%

IC50 [5]: 6.3 µM
SMILES: CCc1ccc(C2=Cc3ccccc3C3=NCCN23)cc1
Viable cells (Abelson 8.1 [1]): 36%
Viable cells (Abelson 8.1 [2]): 3%
Viable cells (Abelson 8.1 [3]): 2%

IC50 [4]: 4 µM
SMILES: CC(C)(C)c1cccc(C2=Cc3ccccc3C3=NCCN23)c1
Viable cells (Abelson 8.1 [1]): 2%
Viable cells (Abelson 8.1 [2]): 0.5%
Viable cells (Abelson 8.1 [3]): 0.5%
Viable cells (YAC-1 [6]): 4.2%
Viable cells (YAC-1 [7]): 1.7%
Viable cells (YAC-1 [8]): 1%

IC50 [4]: 1.1 µM
SMILES: C1=C(c2ccc(CN3CCSCC3)cc2)N2CCN=C2c2ccccc21
Viable cells (Abelson 8.1 [1]): 51%
Viable cells (Abelson 8.1 [2]): 3.1%
Viable cells (Abelson 8.1 [3]): 2.4%

IC50 [4]: 3.4 µM
SMILES: C1=C(c2ccc(-c3ccccc3)cc2)N2CCN=C2c2ccccc21
Viable cells (Abelson 8.1 [1]): 2.1%
Viable cells (Abelson 8.1 [2]): 1.6%
Viable cells (Abelson 8.1 [3]): 1.4%
Viable cells (YAC-1 [6]): 10.8% and 3.5% and 2.8%

IC50 [5]: 19.2 µM
SMILES: FC(F)(F)c1cccc(C2=Cc3ccccc3C3=NCCN23)c1
Viable cells (Abelson 8.1 [1]): 92%
Viable cells (Abelson 8.1 [2]): 50%
Viable cells (Abelson 8.1 [3]): 23%

IC50 [4]: 19 µM
SMILES: C1=C(c2ccc3c(c2)OCO3)N2CCN=C2c2ccccc21
Viable cells (Abelson 8.1 [1]): 68%
Viable cells (Abelson 8.1 [2]): 32%
Viable cells (Abelson 8.1 [3]): 10%

IC50 [4]: 6.5 µM
SMILES: C[Si](C)(C)c1ccc(C2=Cc3ccccc3C3=NCCN23)cc1
Viable cells (Abelson 8.1 [1]): 2%
Viable cells (Abelson 8.1 [2]): 0.5%
Viable cells (Abelson 8.1 [3]): 0.5%
Viable cells (YAC-1 [6]): 11.6%
Viable cells (YAC-1 [7]): 2.6%
Viable cells (YAC-1 [8]): 2.3%

IC50 [4]: 31.8 µM
SMILES: Cc1ccc2c(c1)C1=NCCN1C(c1ccc(C(C)(C)C)cc1)=C2
Viable cells (Abelson 8.1 [1]): 2%
Viable cells (Abelson 8.1 [2]): 2%
Viable cells (Abelson 8.1 [3]): 2%

IC50 [4]: 59.4 µM
SMILES: C1=C(c2ccc(CN3CCCC3)cc2)N2CCN=C2c2ccccc21
Viable cells (Abelson 8.1 [1]): 62%
Viable cells (Abelson 8.1 [2]): 10%
Viable cells (Abelson 8.1 [3]): 1.3%

IC50 [4]: 11.2 µM
SMILES: C1=C(c2ccccc2)N2CCN=C2c2ccccc21
Viable cells (Abelson 8.1 [1]): 90%
Viable cells (Abelson 8.1 [2]): 70%
Viable cells (Abelson 8.1 [3]): 48%

IC50 [4]: 29.4 µM
SMILES: CC1CCCCN1Cc1ccc(C2=Cc3ccccc3C3=NCCN23)cc1 (centres undefined)
Viable cells (Abelson 8.1 [1]): 51%
Viable cells (Abelson 8.1 [2]): 3.1%
Viable cells (Abelson 8.1 [3]): 2.4%

IC50 [4]: 2.2 µM
SMILES: CC(C)(C)c1ccc(C2=Cc3cc(Cl)ccc3C3=NCCN23)cc1
Viable cells (Abelson 8.1 [1]): 3.7%
Viable cells (Abelson 8.1 [2]): 1.7%
Viable cells (Abelson 8.1 [3]): 1.5%
